# Laboratory results as given in ChEMBL document CHEMBL1136800 (J Med Chem, 2003).
# Key:
# [1] = target: cGMP-specific 3',5'-cyclic phosphodiesterase (Bos taurus, UniProt Q28156); experiment: Inhibitory activity against bovine PDE5 (phosphodiesterase-5).
# [2] = Increase in intracellular cGMP concentration in atrial natriuretic factor treated rat aortic smooth muscle cells.; type: functional, tissue-based; details: Aorta
# In short: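 Primary rat aortic smooth muscle cells grown in DMEM with 10% FCS and used at confluence (3-5 days). Compound in PBS for 30 min at 37 °C, then ANF 0.1 µM for 10 min at 37 °C. Intracellular cGMP extracted with 65% ethanol and measured by scintillation proximity immunoassay, in triplicate wells; DMSO ≤0.1%. EC50 is the concentration giving half the maximal cGMP increase seen at saturating compound.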
# [3] = target: cGMP-dependent 3',5'-cyclic phosphodiesterase (Homo sapiens, UniProt O00408); experiment: Inhibition of human recombinant PDE2 (phosphodiesterase 2)
# cGMP-dependent 3',5'-cyclic phosphodiesterase, sequence (O00408 whole entry): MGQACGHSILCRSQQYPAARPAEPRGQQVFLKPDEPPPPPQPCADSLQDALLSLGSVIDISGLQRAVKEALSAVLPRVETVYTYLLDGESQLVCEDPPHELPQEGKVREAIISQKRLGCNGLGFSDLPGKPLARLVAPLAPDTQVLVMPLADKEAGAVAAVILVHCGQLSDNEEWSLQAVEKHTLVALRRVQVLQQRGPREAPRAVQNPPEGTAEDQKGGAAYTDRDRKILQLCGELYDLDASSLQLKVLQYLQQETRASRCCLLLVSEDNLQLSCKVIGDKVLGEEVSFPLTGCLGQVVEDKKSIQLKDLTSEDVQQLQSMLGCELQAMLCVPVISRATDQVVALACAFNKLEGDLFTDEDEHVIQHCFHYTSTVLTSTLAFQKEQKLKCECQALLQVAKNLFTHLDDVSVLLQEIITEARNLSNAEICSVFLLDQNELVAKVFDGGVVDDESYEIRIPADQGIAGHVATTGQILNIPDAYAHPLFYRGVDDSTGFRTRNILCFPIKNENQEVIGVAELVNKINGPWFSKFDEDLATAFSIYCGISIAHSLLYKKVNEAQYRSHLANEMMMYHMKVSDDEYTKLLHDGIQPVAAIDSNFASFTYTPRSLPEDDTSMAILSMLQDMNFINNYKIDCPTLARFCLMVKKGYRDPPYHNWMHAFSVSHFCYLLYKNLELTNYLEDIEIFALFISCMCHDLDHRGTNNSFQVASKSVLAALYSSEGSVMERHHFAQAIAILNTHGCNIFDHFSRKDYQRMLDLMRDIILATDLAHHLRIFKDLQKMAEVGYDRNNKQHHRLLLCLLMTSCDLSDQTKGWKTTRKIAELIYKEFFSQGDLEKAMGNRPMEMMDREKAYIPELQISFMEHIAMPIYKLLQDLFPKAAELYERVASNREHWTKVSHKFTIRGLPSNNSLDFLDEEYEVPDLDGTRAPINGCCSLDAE
# In short: (§1)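 Incubated 30 min at 30 °C under initial-velocity conditions (≤10-15% hydrolysis). Product separated on QAE Sephadex and counted by scintillation; final DMSO 2%.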
# Phosphodiesterase 3B = Phosphodiesterase 3B (Bos taurus, UniProt E1BN64); experiment: Inhibition of bovine aorta PDE3 (phosphodiesterase 3); in short: as §1
# Phosphodiesterase 3B, sequence (E1BN64 whole entry): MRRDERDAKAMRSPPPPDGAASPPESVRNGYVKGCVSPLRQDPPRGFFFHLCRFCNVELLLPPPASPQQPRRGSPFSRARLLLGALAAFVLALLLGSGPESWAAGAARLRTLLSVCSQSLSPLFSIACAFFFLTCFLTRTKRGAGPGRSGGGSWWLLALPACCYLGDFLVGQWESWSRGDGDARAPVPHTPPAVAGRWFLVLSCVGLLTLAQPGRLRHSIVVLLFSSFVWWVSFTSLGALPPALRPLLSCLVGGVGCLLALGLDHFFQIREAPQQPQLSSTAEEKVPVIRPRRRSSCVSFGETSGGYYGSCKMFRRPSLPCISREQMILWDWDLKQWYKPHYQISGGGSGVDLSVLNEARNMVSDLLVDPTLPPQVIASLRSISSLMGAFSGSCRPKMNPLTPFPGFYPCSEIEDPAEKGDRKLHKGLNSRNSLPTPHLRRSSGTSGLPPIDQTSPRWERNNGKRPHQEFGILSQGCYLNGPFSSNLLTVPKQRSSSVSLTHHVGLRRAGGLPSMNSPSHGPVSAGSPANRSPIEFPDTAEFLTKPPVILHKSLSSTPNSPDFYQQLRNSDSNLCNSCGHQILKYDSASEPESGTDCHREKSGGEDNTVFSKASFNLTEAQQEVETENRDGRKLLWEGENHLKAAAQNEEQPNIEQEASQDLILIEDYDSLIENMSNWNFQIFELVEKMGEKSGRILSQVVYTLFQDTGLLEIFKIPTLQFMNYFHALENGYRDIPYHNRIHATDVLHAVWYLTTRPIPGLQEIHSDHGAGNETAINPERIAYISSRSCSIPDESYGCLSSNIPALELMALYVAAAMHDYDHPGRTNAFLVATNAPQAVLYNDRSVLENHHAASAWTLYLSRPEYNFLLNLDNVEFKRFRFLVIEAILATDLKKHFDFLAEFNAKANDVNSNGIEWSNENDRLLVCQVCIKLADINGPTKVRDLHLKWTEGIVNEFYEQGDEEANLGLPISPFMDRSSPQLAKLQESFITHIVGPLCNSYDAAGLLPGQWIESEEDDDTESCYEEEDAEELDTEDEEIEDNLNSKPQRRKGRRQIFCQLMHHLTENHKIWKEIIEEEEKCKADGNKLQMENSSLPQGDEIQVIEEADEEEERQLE
# Phosphodiesterase 1 = Phosphodiesterase 1 (Bos taurus, UniProt Q01061+P14100); experiment: Inhibition of bovine aorta PDE1 (phosphodiesterase 1); type: protein assay; in short: as §1
# Phosphodiesterase 4 = Phosphodiesterase 4 (Homo sapiens, UniProt P27815+Q08499+Q07343+Q08493); experiment: Inhibition of human recombinant PDE4 (phosphodiesterase 4); type: protein assay; in short: as §1
smiles,measurement,setting,value
COc1ccc([C@H]2c3[nH]c4ccccc4c3C[C@@H]3C(=O)NC(=O)N23)cc1,IC50,[1],20 nM
same,EC50,[2],3000 nM
COc1ccc([C@@H]2c3[nH]c4ccccc4c3C[C@@H]3C(=O)N(C4CCCCC4)C(=O)N23)cc1,IC50,[1],7 nM
same,IC50,[3],> 10000 nM
same,IC50,Phosphodiesterase 3B,> 10000 nM
same,IC50,Phosphodiesterase 1,> 10000 nM
same,IC50,Phosphodiesterase 4,> 10000 nM
same,EC50,[2],300 nM
CCCCN1C(=O)[C@H]2Cc3c([nH]c4ccccc34)[C@@H](c3ccc(Cl)cc3)N2C1=O,IC50,[1],50 nM
same,EC50,[2],> 10000 nM
CCCCN1C(=O)[C@H]2Cc3c([nH]c4ccccc34)[C@@H](c3cccnc3)N2C1=O,IC50,[1],90 nM
CCCCN1C(=O)[C@H]2Cc3c(n(C)c4ccccc34)[C@@H](c3ccc(OC)cc3)N2C1=O,IC50,[1],> 10000 nM
CCN1C(=O)[C@H]2Cc3c([nH]c4ccccc34)[C@@H](c3ccc(OC)cc3)N2C1=O,IC50,[1],10 nM
same,EC50,[2],400 nM
COc1ccc([C@H]2c3[nH]c4ccccc4c3C[C@@H]3C(=O)N(CCc4ccccn4)C(=O)N23)cc1,IC50,[1],6 nM
same,EC50,[2],1500 nM
CCCCN1C(=O)[C@H]2Cc3c([nH]c4ccccc34)[C@H](c3ccc(C#N)cc3)N2C1=O,IC50,[1],300 nM
COc1ccc([C@H]2c3[nH]c4ccccc4c3C[C@@H]3C(=O)N(CCN(C)C)C(=O)N23)cc1,IC50,[1],30 nM
same,EC50,[2],3500 nM
COc1ccc([C@H]2c3[nH]c4ccccc4c3C[C@@H]3C(=O)N(C4CCCCC4)C(=O)N23)cc1,IC50,[1],3 nM
same,EC50,[2],100 nM
CCCCN1C(=O)[C@H]2Cc3c([nH]c4ccccc34)[C@@H](c3cccc(Cl)c3)N2C1=O,IC50,[1],50 nM
same,EC50,[2],4000 nM
COc1ccc([C@@H]2c3[nH]c4ccccc4c3C[C@@H]3C(=O)N(Cc4ccccc4)C(=O)N23)cc1,IC50,[1],4 nM
same,IC50,[3],> 10000 nM
same,IC50,Phosphodiesterase 3B,> 10000 nM
same,IC50,Phosphodiesterase 1,> 10000 nM
same,IC50,Phosphodiesterase 4,> 10000 nM
same,EC50,[2],150 nM
CCCCN1C(=O)[C@H]2Cc3c([nH]c4ccccc34)[C@@H](c3ccc(C#N)cc3)N2C1=O,IC50,[1],900 nM
CCCCN1C(=O)[C@H]2Cc3c([nH]c4ccccc34)[C@@H](c3ccoc3)N2C1=O,IC50,[1],100 nM
CCCCN1C(=O)[C@H]2Cc3c([nH]c4ccccc34)[C@@H](c3ccncc3)N2C1=O,IC50,[1],300 nM
same,IC50,Phosphodiesterase 3B,> 10000 nM
same,IC50,Phosphodiesterase 1,2000 nM
same,IC50,Phosphodiesterase 4,> 10000 nM
CCN1C(=O)[C@H]2Cc3c([nH]c4ccccc34)[C@H](c3ccc(OC)cc3)N2C1=O,IC50,[1],7 nM
same,EC50,[2],1500 nM
CCCCN1C(=O)[C@H]2Cc3c([nH]c4ccccc34)[C@@H](c3ccsc3)N2C1=O,IC50,[1],30 nM
CCCCN1C(=O)[C@H]2Cc3c([nH]c4ccccc34)[C@H](c3ccccc3)N2C1=O,IC50,[1],20 nM
same,EC50,[2],2000 nM
CCCCN1C(=O)[C@H]2Cc3c([nH]c4ccccc34)[C@H](c3ccc(OC)cc3)N2C1=O,IC50,[3],> 10000 nM
same,IC50,Phosphodiesterase 3B,> 10000 nM
same,IC50,Phosphodiesterase 1,> 10000 nM
same,IC50,Phosphodiesterase 4,> 10000 nM
same,EC50,[2],1000 nM
COc1ccc([C@H]2c3[nH]c4ccccc4c3C[C@@H]3C(=O)N(Cc4cccnc4)C(=O)N23)cc1,IC50,[1],20 nM
same,EC50,[2],5500 nM
COc1ccc([C@H]2c3[nH]c4ccccc4c3C[C@@H]3C(=O)N(Cc4ccccc4)C(=O)N23)cc1,IC50,[1],18 nM
same,EC50,[2],> 10000 nM
COc1ccc([C@@H]2c3[nH]c4ccccc4c3C[C@@H]3C(=O)N(C)C(=O)N23)cc1,IC50,[1],10 nM
same,EC50,[2],1000 nM
CCCCN1C(=O)[C@H]2Cc3c([nH]c4ccccc34)[C@H](c3ccc(Cl)cc3)N2C1=O,IC50,[1],20 nM
same,EC50,[2],1500 nM
COc1ccc([C@H]2c3[nH]c4ccccc4c3C[C@@H]3C(=O)N(CCN4CCCC4)C(=O)N23)cc1,IC50,[1],100 nM
same,EC50,[2],10000 nM
CCCCN1C(=O)[C@H]2Cc3c([nH]c4ccccc34)[C@@H](c3ccc(OC)cc3)N2C1=O,IC50,[3],> 10000 nM
same,IC50,Phosphodiesterase 3B,> 10000 nM
same,IC50,Phosphodiesterase 1,> 10000 nM
same,IC50,Phosphodiesterase 4,> 10000 nM
same,EC50,[2],700 nM
CCCCN1C(=O)[C@H]2Cc3c([nH]c4ccccc34)[C@@H](c3ccccc3)N2C1=O,IC50,[1],60 nM
same,EC50,[2],5000 nM
CCOC(=O)c1cc2c(cn1)[nH]c1ccccc12,IC50,[1],800 nM
CCCCN1C(=O)[C@H]2Cc3c([nH]c4ccccc34)[C@H](c3cccc(Cl)c3)N2C1=O,IC50,[1],50 nM
same,EC50,[2],> 10000 nM
CCCCN1C(=O)[C@H]2Cc3c([nH]c4ccccc34)[C@H](c3ccccc3OC)N2C1=O,IC50,[1],1000 nM
CCCOc1ccccc1-c1nc2[nH]nnc2c(=O)[nH]1 [ZAPRINAST],IC50,Phosphodiesterase 3B,> 10000 nM
same,IC50,Phosphodiesterase 1,2600 nM
